# PAFAH2 inh: inhibitors of human PAFAH2; recombinant PAFAH2, FP-rhodamine activity probe, fluorescence polarization; actives 0.99% (n = 340,000); inhibition, % at 3.39 µM; Q99487; AID 492956;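 active means inhibition above the mean over all tested compounds plus 3 SD, cut at about 30% in these data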;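 further: inhibitors block probe labeling of enzyme so polarization drops; 0% = enzyme with DMSO and 100% = wells lacking PAFAH2 protein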
# pPAFAH FP inh: inhibitors of human plasma PAF acetylhydrolase (pPAFAH). Q13093. recombinant pPAFAH, FP-rhodamine probe fluorescence polarization. inhibition, % at 3.39 µM. actives 1.5% (n = 330,000);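 active means inhibition above the mean inhibition across the screen plus 3 SD, cut at about 25% in these data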;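 further: inhibitors block binding of the rhodamine activity-based probe so polarization drops; 0% = enzyme with DMSO and 100% = wells lacking pPAFAH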
# VIM-2 inh: inhibitors of Pseudomonas aeruginosa VIM-2 metallo-beta-lactamase. purified VIM-2, nitrocefin hydrolysis, epi-absorbance fluorescence. inhibition, % at 5.6 µM. actives 0.89% (n = 290,000);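 active means inhibition above the mean of all tested compounds plus 3 SD, cutoff set per screening run, cut at about 7.5% in these data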;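 further: red hydrolysis product quenches plate fluorescence so inhibitors raise well fluorescence; 0% = enzyme with DMSO and 100% = DMSO without enzyme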
# IMP-1 inh: blocks Pseudomonas aeruginosa IMP-1 metallo-beta-lactamase; purified IMP-1, nitrocefin hydrolysis, epi-absorbance fluorescence; inhibition, % at 5.6 µM; actives 0.45% (n = 290,000); AID 1556;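 active means inhibition above the mean plus 3 SD of all compounds in the same screening run, cut at about 4.5% in these data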;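 further: 0% = IMP-1 with DMSO and 100% = DMSO wells lacking enzyme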
#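 Material – recombinant IMP-1 enzyme, purified · Amount – IMP-1 0.2 nM before substrate addition · Medium – HEPES buffer pH 7.1 with ZnSO4 and Brij 35 · Timing – 25 °C, 15 min preincubation, 25 min reaction · Measured by – plate fluorescence quenching by hydrolysis product, ex 480/em 530 nm · Read-out – percent enzyme inhibition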
# PAFAH1B2 inh: blocks human PAF acetylhydrolase 1b catalytic subunit 2 | P68402 | recombinant PAFAH1B2, FP-rhodamine activity probe, fluorescence polarization | inhibition, % at 3.39 µM | actives 1.2% (n = 340,000) | AID 492953;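 active means inhibition above the mean of all tested compounds plus 3 SD, cut at about 24% in these data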;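 further: 0% = enzyme with DMSO and 100% = wells lacking PAFAH1B2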
# Target sequence (P68402 whole entry, looked up): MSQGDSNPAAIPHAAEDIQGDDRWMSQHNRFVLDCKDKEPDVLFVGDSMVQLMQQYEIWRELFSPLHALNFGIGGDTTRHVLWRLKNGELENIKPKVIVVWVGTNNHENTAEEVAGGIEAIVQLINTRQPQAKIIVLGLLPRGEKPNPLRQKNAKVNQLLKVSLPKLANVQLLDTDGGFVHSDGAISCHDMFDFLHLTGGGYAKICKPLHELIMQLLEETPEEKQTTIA
# PAFAH1B3 FP inh: inhibitors of human PAFAH1B3; inhibition, % at 3.39 µM; recombinant PAFAH1B3, FP-rhodamine probe, fluorescence polarization; actives 0.28% (n = 340,000); AID 492972; Q15102;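 active means inhibition above the screen-wide average of all tested compounds plus 3 SD, cut at about 25% in these data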;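 further: 0% = enzyme with DMSO only and 100% = wells lacking PAFAH1B3 protein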
# Target sequence (Q15102 whole entry, looked up): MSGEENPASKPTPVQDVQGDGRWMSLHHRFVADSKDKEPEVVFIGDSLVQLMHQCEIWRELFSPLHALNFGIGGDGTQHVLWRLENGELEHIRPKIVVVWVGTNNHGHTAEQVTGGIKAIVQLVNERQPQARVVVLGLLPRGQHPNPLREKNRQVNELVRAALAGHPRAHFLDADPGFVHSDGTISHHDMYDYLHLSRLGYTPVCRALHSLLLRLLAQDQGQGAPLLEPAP
# Numbers without * were called inactive; · = not tested or not shown. The list is not random: actives were taken first. Their share in the collection is about 3.6%.
SMILES,PAFAH2 inh,pPAFAH FP inh,VIM-2 inh,IMP-1 inh,PAFAH1B2 inh,PAFAH1B3 FP inh
CCCOC(=O)c1c(N)sc2c1CCC2,8,5,1,-3,4,-7
CC[C@H](C)Cc1cn([C@@H](CCCN=C(NC(=O)OC(C)(C)C)NC(=O)OC(C)(C)C)C(=O)NCCCCCCCCCCC(=O)N2CCN(C(=O)OC(C)(C)C)CC2)nn1,4,9,·,·,12,27*
CC(C)CNC(=O)CSc1ccc(Cl)cc1,2,3,1,-1,26*,-2
CCCn1nc(C(=O)OCC(=O)c2c(N)n(C)c(=O)n(C)c2=O)c2ccccc2c1=O,-1,-4,11*,-3,-2,1
Nc1cc2sc(-c3ccc(C(=O)O)cc3)nc2cc1Cl,4,8,2,-1,3,6
COc1cc2ccc(=O)oc2c(O)c1OCC=C(C)C,-6,7,-1,-15,-9,0
Cc1c(NC(=O)C(C)OC(=O)C23CC4CC(CC(Br)(C4)C2)C3)c(=O)n(-c2ccccc2)n1C (configuration not stated),-3,-8,-3,-4,48*,2
O=C(NCCC(=O)N(Cc1ccco1)Cc1cccs1)c1ccccc1Cl,4,1,·,·,7,1
CCN1CCCC1CNC(=O)c1cc2c(C)nc3ccccc3c2o1 (configuration not stated),-4,2,8.2*,1,3,0
Cc1c(NS(=O)(=O)c2ccc(NC(=O)CCC(=O)O)cc2)c(=O)n(-c2ccccc2)n1C,2,4,-1,-5,2,8
O=C(CC(O)c1ccncc1)c1ccccc1O (configuration not stated),6,·,·,·,4,10
C=CCN(C(=O)CCc1ccccc1OC)c1nc(-c2ccc(S(C)(=O)=O)cc2)cs1,-7,14,1,4.6*,2,-4
N/C(=N\OC(=O)CCC1CCCC1)c1ccc(Cl)cc1,10,-2,1,-1,25*,-7
CSc1nc(SCC(=O)O)c2sc3nc(-c4ccccc4)c4c(c3c2n1)CCC4,5,·,-1,64*,-5,2
Cc1c(CCC(=O)O)c(=O)oc2c(C)c3occ(-c4ccc(Cl)cc4)c3cc12,8,·,7,5.3*,7,-1
CC(=O)COc1c(-c2ccco2)oc2ccccc2c1=O,3,·,-1,-4,1,4
COc1ccc(NC(=O)C2CCN(S(=O)(=O)c3cccs3)CC2)cc1OC,12,0,·,·,-1,11
c1ccc(-c2cn(C[C@H]3CC[C@H](Cn4cc(-c5ccccn5)nn4)O3)nn2)nc1,-1,0,-2,-6,11,2
COc1ccc2[nH]c(=O)c(C(c3nnnn3C3CCCC3)N3CCN(Cc4ccc5c(c4)OCO5)CC3)cc2c1 (configuration not stated),-3,-2,-2,-1,2,1
CCOc1ccc(N(CC(=O)NN=C2CCN(C)CC2)S(=O)(=O)c2ccc(Br)cc2)cc1,0,·,0,2,-1,9
CCNc1c(NC(=O)c2ccc3c(c2)OCO3)c(=O)oc2ccccc12,7,-6,1,1,5,12
COc1cccc([C@@H]2CC=C(C(=O)O)[C@H](c3ccc(F)cc3)N2S(=O)(=O)c2ccc(C)cc2)c1,-3,-4,·,·,26*,17
CC(C)(CNC(=O)c1cc2c(s1)CCCC2)N1CCOCC1,8,0,·,·,7,-3
O=C(NCC1CCCO1)C1CCCN(S(=O)(=O)c2cccc(C(F)(F)F)c2)C1 (configuration not stated),-5,-13,1,4.6*,0,-3
CCn1c(SCC(=O)N2CCCC2)nc2c1c(=O)n(C)c(=O)n2C,-4,5,-2,-4,4,12
SMILES,PAFAH2 inh,pPAFAH FP inh,VIM-2 inh,IMP-1 inh,PAFAH1B2 inh,PAFAH1B3 FP inh
COc1ccc(Cc2nnc(SCC(=O)Nc3ccccc3)[nH]c2=O)cc1,13,2,·,·,-5,10
Cc1ccc(OCC(=O)NC(=S)Nc2ccc(S(=O)(=O)Nc3cc(C)on3)cc2)c(Br)c1,2,1,-3,-3,3,4
CCOc1ccc(NC(=S)Nc2ccc3nsnc3c2)cc1,52*,18,1,-4,34*,54*
O=C(COC(=O)c1ccccc1)NCC1CCCO1 (configuration not stated),17,2,-1,-4,0,15
CCCc1ccc2oc(C(=O)N3CCC[C@H]3CO)c(C)c2c1,-2,14,-3,-3,3,-1
O=C1OC(c2ccccc2)=N/C1=C/c1cccc(OC(=O)c2cccs2)c1,-5,0,-3,0,66*,2
Cc1[nH]oc(=O)c1N=Nc1ccc2[nH]c(=O)[nH]c2c1,6,5,·,·,4,3
COc1ccc(/C=C2\Sc3ccc(C(=O)NCCCN4CCCC4)cc3N(C)C2=O)cc1OC,-7,2,11*,-1,1,10
CC(O)c1nc2ccc(C(=O)O)cc2[nH]1 (configuration not stated),2,3,1,8.7*,3,8
CCOC(=O)c1c(N)sc(N)c1C(=O)OCC,2,6,-3,-3,1,-10
CN(C)c1ccc(C2/C(=C(/O)c3ccc(Br)cc3)C(=O)C(=O)N2C)cc1 (configuration not stated),4,3,-1,-2,7,4
O=C(CNC(=O)c1cccs1)OCc1ccc(Cl)cc1,3,2,-4,-2,3,4
COc1ccc(S(=O)(=O)N2CCCCC2)cc1NC(=O)CCCOc1ccc(C)cc1,7,7,·,·,13,-1
Cc1ccc(-n2c(-c3ccc(Cl)cc3)n[nH]c2=S)c(C)c1,4,1,-4,-3,29*,4
O=C(CCNc1cc(Cl)cc(Cl)c1)c1ccco1,10,1,-1,1,0,2
O=C(CSc1nc2ccccc2c(=O)n1-c1ccccc1F)Nc1ccc2c(c1)CCC2,-6,2,2,-2,2,-4
CCOC(=O)c1c[nH]c2c(C(=O)c3ccccc3)cc(Cl)cc2c1=O,-6,·,7.7*,-3,-2,0
Cc1ccc(C)c(S(=O)(=O)N2CCN(C(=O)CCC(=O)NCc3ccc(Cl)cc3Cl)CC2)c1,12,·,·,·,3,4
Cc1cc2[nH]c(=O)c(=O)[nH]c2cc1S(=O)(=O)NC1CCC(C)CC1 (configuration not stated),-3,0,-2,-1,26*,-1
CC1CCN(C(=O)COC(=O)c2ccc(Cl)nc2)CC1,2,3,·,·,5,7
CC(C)NC(=O)NC(=O)COC(=O)/C=C/c1ccc2c(c1)OCO2,7,-4,2,-1,2,5
C=CCn1c(=O)[nH]c(=O)c2c(N)c(C(=O)c3ccc(OC)cc3)sc21,0,·,·,·,-1,2
Cc1sc2nc(SCC(=O)N3CCN(CCO)CC3)n(-c3ccccc3)c(=O)c2c1C,4,5,24*,-1,5,1
